Source: ChEMBL document CHEMBL4811225 (J Med Chem, 2021)
Where a SMILES comes first, the peptide text is derived from it. Bridges are numbered along the chain shown (N, C = ends).

What was measured:
[1] = biological target: Nicotinic acetylcholine receptor alpha9/alpha10 (Rattus norvegicus) (UniProt P43144+Q9JLB5); assay: Inhibition of rat alpha9alpha10 nAChR expressed in Xenopus laevis oocytes assessed as inhibition of acetylcholine-induced current response at 10 uM by two-electrode voltage-clamp method relative to control; assay type: cell-based; conditions: Oocyte
How it was run: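 Oocytes (stage IV–V) injected with equal-ratio cRNAs of cloned subunits; TEVC 1–5 days post-injection. ACh 100 μM for β2-containing and α9α10 subtypes, 1 s pulses every 60 s. Peptide 10 μM in 5 min static bath; response normalized to ACh response after 5 min control-saline bath; mean ± SD, n = 4.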

[2] = biological target: Neuronal acetylcholine receptor subunit alpha-7 (Homo sapiens, UniProt P36544); assay: Inhibition of human alpha7 nAChR expressed in Xenopus laevis oocytes assessed as inhibition of acetylcholine-induced current response by two-electrode voltage-clamp method; assay type: cell-based, Oocyte
How it was run: (§1)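 TEVC on stage IV–V oocytes 1–5 days after equal-ratio cRNA injection (α2β4, α3β4, α4β4, α7). ACh 300 μM, 1 s pulses at 60 s intervals under frog saline perfusion. Peptide perfused to 1 μM, normalized to average of three control responses; higher concentrations by 5 min static bath. IC50 with 95% CI, n oocytes.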

[3] = biological target: Neuronal acetylcholine receptor; alpha2/beta4 (Rattus norvegicus, UniProt P12389+P12392); assay: Inhibition of rat alpha2beta4 nAChR expressed in Xenopus laevis oocytes assessed as inhibition of acetylcholine-induced current response by two-electrode voltage-clamp method; assay type: cell-based, Oocyte; how it was run: as §1
[4] = biological target: Neuronal acetylcholine receptor; alpha3/beta2 (Rattus norvegicus, UniProt P04757+P12390); assay type: cell-based, Oocyte
[5] = biological target: Neuronal acetylcholine receptor; alpha2/beta4 (Rattus norvegicus) (UniProt P12389+P12392); assay: Inhibition of rat alpha2beta4 nAChR expressed in Xenopus laevis oocytes assessed as inhibition of acetylcholine-induced current response at 10 uM by two-electrode voltage-clamp method relative to control; assay type: cell-based; conditions: Oocyte
How it was run: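 Stage IV–V X. laevis oocytes expressing equal-ratio cRNAs of α2β4, α3β4, α4β4 or α7 subunits; TEVC 1–5 days after injection. ACh 300 μM, 1 s at 60 s intervals. 10 μM peptide as 5 min static bath, normalized to ACh response after 5 min bath of control saline; mean ± SD, n = 4.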

Homo sapiens [6] = species: Homo sapiens; assay: Selectivity ratio of IC50 for human alpha9alpha10 nAChR to IC50 for human alpha6/alpha3beta4 nAChR
How it was run: (§2)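 Ratio of each subtype's IC50, from TEVC inhibition of ACh-evoked currents in X. laevis oocytes, to the IC50 at the same species' α6/α3β4 nAChR; IC50 values with 95% CI, n = number of oocytes.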

[7] = biological target: Nicotinic acetylcholine receptor alpha6/alpha3/beta4 (Rattus norvegicus, UniProt P04757+P12392+P43143); assay type: cell-based, Oocyte
Homo sapiens [8] = species: Homo sapiens; assay: Selectivity ratio of IC50 for human alpha4beta2 nAChR to IC50 for human alpha6/alpha3beta4 nAChR; how it was run: as §2
Homo sapiens [9] = species: Homo sapiens; assay: Selectivity ratio of IC50 for human alpha3beta4 nAChR to IC50 for human alpha6/alpha3beta4 nAChR; how it was run: as §2
[10] = biological target: Nicotinic acetylcholine receptor alpha6/alpha3/beta4 (Homo sapiens, UniProt P30926+P32297+Q15825); conditions: Oocyte

Neuronal acetylcholine receptor; alpha2/beta4, sequence (P12389 whole entry): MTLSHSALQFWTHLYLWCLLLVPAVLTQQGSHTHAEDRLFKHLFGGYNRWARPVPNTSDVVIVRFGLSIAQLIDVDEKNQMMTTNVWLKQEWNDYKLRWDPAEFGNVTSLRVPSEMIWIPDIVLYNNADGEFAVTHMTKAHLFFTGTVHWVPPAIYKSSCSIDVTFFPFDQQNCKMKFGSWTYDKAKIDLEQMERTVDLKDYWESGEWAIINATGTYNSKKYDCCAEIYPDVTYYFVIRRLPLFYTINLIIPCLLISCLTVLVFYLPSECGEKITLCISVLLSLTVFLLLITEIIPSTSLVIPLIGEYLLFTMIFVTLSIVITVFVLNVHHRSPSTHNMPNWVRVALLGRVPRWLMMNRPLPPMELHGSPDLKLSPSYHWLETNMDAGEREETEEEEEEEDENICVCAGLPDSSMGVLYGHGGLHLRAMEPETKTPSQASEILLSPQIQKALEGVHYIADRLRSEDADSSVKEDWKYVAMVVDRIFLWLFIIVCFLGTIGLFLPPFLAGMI
Neuronal acetylcholine receptor; alpha2/beta4, sequence (P12392 whole entry): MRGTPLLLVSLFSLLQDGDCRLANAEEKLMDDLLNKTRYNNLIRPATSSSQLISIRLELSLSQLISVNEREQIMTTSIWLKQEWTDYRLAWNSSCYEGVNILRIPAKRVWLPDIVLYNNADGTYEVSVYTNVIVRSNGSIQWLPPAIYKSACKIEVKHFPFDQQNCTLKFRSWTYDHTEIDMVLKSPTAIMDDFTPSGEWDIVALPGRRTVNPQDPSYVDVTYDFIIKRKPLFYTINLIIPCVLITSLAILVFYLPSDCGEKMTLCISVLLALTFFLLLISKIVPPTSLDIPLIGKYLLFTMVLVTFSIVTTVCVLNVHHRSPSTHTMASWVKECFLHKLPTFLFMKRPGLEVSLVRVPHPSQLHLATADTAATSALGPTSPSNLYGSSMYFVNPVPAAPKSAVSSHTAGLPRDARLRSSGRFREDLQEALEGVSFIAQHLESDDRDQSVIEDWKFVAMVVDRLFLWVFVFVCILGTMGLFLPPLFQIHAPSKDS
Neuronal acetylcholine receptor; alpha3/beta2, sequence (P04757 whole entry): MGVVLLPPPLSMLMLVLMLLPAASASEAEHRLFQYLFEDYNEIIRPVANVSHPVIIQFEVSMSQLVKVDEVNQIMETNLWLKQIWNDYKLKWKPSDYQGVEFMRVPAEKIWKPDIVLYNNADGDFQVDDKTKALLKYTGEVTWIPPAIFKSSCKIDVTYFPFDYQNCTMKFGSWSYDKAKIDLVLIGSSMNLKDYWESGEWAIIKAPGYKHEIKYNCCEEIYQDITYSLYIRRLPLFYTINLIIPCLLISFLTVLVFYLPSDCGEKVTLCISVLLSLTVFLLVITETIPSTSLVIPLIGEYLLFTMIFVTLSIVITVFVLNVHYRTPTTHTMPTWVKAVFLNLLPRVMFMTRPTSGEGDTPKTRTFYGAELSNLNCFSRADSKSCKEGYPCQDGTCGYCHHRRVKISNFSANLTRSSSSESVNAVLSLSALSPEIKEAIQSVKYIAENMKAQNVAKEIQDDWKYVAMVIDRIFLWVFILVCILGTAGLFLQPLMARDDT
Neuronal acetylcholine receptor; alpha3/beta2, sequence (P12390 whole entry): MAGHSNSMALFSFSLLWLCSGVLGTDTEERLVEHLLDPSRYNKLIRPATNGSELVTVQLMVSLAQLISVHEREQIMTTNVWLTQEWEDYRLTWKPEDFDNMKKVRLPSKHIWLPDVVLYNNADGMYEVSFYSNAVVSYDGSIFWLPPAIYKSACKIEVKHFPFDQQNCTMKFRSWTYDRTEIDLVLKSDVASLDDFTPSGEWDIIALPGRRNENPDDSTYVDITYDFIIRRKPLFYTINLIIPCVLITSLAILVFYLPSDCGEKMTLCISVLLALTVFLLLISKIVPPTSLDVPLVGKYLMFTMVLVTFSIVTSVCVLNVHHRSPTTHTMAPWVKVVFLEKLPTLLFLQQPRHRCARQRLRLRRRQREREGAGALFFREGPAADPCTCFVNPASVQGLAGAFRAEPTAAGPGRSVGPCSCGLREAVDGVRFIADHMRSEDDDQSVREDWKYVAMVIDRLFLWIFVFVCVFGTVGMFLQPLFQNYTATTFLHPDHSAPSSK
Nicotinic acetylcholine receptor alpha6/alpha3/beta4 (Rattus norvegicus, UniProt P04757+P12392+P43143), sequence (P04757 whole entry): as the sequence (P04757 whole entry) above
Nicotinic acetylcholine receptor alpha6/alpha3/beta4 (Rattus norvegicus, UniProt P04757+P12392+P43143), sequence (P12392 whole entry): as the sequence (P12392 whole entry) above
Nicotinic acetylcholine receptor alpha6/alpha3/beta4 (Rattus norvegicus, UniProt P04757+P12392+P43143), sequence (P43143 whole entry): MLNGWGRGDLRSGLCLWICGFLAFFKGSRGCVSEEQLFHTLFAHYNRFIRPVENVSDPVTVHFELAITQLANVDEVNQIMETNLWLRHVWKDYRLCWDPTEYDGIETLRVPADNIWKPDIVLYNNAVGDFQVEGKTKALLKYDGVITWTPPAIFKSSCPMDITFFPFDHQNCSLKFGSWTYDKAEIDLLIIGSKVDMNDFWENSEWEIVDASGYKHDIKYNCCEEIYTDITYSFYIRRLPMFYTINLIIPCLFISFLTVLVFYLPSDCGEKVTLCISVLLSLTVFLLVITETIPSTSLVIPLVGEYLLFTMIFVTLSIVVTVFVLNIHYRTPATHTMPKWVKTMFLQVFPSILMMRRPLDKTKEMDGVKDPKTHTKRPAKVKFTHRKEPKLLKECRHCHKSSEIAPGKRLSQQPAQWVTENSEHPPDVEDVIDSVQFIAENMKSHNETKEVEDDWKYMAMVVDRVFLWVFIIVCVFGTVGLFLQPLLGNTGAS
Neuronal acetylcholine receptor subunit alpha-7, sequence (P36544 whole entry, the tested form may be a part): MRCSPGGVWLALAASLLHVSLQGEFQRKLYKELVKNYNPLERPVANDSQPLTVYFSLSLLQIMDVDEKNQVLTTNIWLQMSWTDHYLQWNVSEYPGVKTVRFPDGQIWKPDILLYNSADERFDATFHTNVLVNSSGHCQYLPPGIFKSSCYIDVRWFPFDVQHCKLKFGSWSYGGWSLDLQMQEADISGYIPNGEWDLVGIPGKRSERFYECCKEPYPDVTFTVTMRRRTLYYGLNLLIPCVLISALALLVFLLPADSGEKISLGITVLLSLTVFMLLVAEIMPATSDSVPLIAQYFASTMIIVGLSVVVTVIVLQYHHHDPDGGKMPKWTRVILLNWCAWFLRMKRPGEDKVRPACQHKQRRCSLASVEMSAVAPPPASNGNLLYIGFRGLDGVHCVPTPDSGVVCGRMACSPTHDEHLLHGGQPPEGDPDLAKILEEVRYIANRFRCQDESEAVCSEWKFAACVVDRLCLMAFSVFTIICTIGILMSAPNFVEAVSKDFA

CC[C@H](C)[C@@H]1NC(=O)[C@H](CCC(=O)O)NC(=O)[C@@H]2CCCN2C(=O)[C@H](Cc2cnc[nH]2)NC(=O)[C@H](CC(N)=O)NC(=O)[C@H](C(C)C)NC(=O)[C@H](CC(N)=O)NC(=O)[C@@H]2CSSC[C@H](NC(=O)CN)C(=O)N[C@@H](CSSC[C@@H](C(N)=O)NC1=O)C(=O)N[C@@H](CO)C(=O)N[C@@H](Cc1cnc[nH]1)C(=O)N1CCC[C@H]1C(=O)N[C@@H](C(C)C)C(=O)N2 (H-GCCSHPVCNVNHPEIC-NH2; disulfide 2-8, 3-16)
inhibition [1]: 69%
IC50 [2]: > 10 µM
IC50 [3]: > 10 µM
IC50 [4]: > 10 µM
inhibition [5]: 85%
Ratio IC50 (Homo sapiens [6]): > 50000
IC50 [7]: 0.00048 µM
Ratio IC50 (Homo sapiens [8]): > 10000
Ratio IC50 (Homo sapiens [9]): 895
deltalogIC50 [10]: -1.5
